For 16 compounds, RFU results are on record in ChEMBL document CHEMBL4665872, “Rational design of cell-permeable cyclic peptides containing a d-Pro-l-Pro motif” (Bioorg Med Chem, 2020).

SMILES strings stand for the structures. Where a SMILES comes first, the peptide text is derived from it. Side-chain parts run from the residue outwards. [ ]: non-standard residue; d: D form. The star is where a group is joined. X1 = NC(=O)[C@H](CCCCNC(=O)c1ccc2c(c1)C(=O)OC21c2ccc3cc(O)ccc3c2Oc2c1ccc1cc(O)ccc21)N*; 2Nal = N[C@@H](Cc1ccc2ccccc2c1)C(=O)O; AEEA = NCCOCCOCC(=O)O

This series can be described thus: Drug uptake in human HeLa cells assessed as cytosolic entry efficiency measured as fluorescence at 5 uM incubated for 2 hrs by flow cytometry relative to CPP9 (100%). It counts as ADME, cell-based. In a few lines:
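HeLa cells seeded 24 h earlier, given 5 μM naphthofluorescein-labelled peptide in DMEM with 1% or 10% FBS, 37 °C, 2 h. Cells DPBS-washed, trypsinized, flow cytometry with 633-nm excitation, APC channel, 10,000 live-cell events gated. Signal read as cytosolic entry because NF is non-fluorescent in acidic compartments; mean ± SD of three independent experiments, relative to CPP9 (100%).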
Turning to `C[C@@H]1NC(=O)[C@H](C)NC(=O)[C@H](Cc2ccccc2)NC(=O)[C@H](CCCNC(=N)N)NC(=O)[C@H](CCCNC(=N)N)NC(=O)[C@@H]2CCCN2C(=O)[C@H]2CCCN2C(=O)[C@H](CCCNC(=N)N)NC(=O)[C@H](Cc2ccc3ccccc3c2)NC(=O)[C@H](Cc2ccccc2)NC(=O)[C@H](C)NC(=O)[C@H](C)NC(=O)[C@H](CCC(=O)NCCOCCOCC(=O)N[C@@H](CCCCNC(=O)c2ccc3c(c2)C(=O)OC32c3ccc4cc(O)ccc4c3Oc3c2ccc2cc(O)ccc32)C(N)=O)NC(=O)[C@H](C)NC1=O`, the RFU was 22%.
With `C[C@@H]1NC(=O)[C@H](CCCNC(=N)N)NC(=O)[C@H](CCC(=O)NCCOCCOCC(=O)N[C@@H](CCCCNC(=O)c2ccc3c(c2)C(=O)OC32c3ccc4cc(O)ccc4c3Oc3c2ccc2cc(O)ccc32)C(N)=O)NC(=O)[C@H](CCCNC(=N)N)NC(=O)[C@H](C)NC(=O)[C@H](CCCNC(=N)N)NC(=O)[C@H](Cc2ccccc2)NC(=O)[C@H](CCCNC(=N)N)NC(=O)[C@H](CCCNC(=N)N)NC(=O)[C@@H]2CCCN2C(=O)[C@H]2CCCN2C(=O)[C@@H](CCCNC(=N)N)NC(=O)[C@H](Cc2ccc3ccccc3c2)NC(=O)[C@H](Cc2ccccc2)NC1=O`, the RFU worked out at 34%.
For `C[C@@H]1NC(=O)[C@H](CC(=O)O)NC(=O)[C@H](CCC(=O)NCCOCCOCC(=O)N[C@@H](CCCCNC(=O)c2ccc3c(c2)C(=O)OC32c3ccc4cc(O)ccc4c3Oc3c2ccc2cc(O)ccc32)C(N)=O)NC(=O)[C@H](CC(=O)O)NC(=O)[C@H](C)NC(=O)[C@H](CC(=O)O)NC(=O)[C@H](Cc2ccccc2)NC(=O)[C@H](CCCNC(=N)N)NC(=O)[C@H](CCCNC(=N)N)NC(=O)[C@@H]2CCCN2C(=O)[C@H]2CCCN2C(=O)[C@@H](CCCNC(=N)N)NC(=O)[C@H](Cc2ccc3ccccc3c2)NC(=O)[C@H](Cc2ccccc2)NC1=O`, the RFU was found to be 14%.
For `C[C@@H]1NC(=O)[C@H](C)NC(=O)[C@H](Cc2ccccc2)NC(=O)[C@H](CCCNC(=N)N)NC(=O)[C@H](CCCNC(=N)N)NC(=O)[C@@H]2CCCN2C(=O)[C@H]2CCCN2C(=O)[C@H](CCCNC(=N)N)NC(=O)[C@@H](Cc2ccc3ccccc3c2)NC(=O)[C@H](Cc2ccccc2)NC(=O)[C@H](C)NC(=O)[C@H](C)NC(=O)[C@H](CCC(=O)NCCOCCOCC(=O)N[C@@H](CCCCNC(=O)c2ccc3c(c2)C(=O)OC32c3ccc4cc(O)ccc4c3Oc3c2ccc2cc(O)ccc32)C(N)=O)NC(=O)[C@H](C)NC1=O`, the RFU came to 51%.
Take `C[C@@H]1NC(=O)[C@H](C)NC(=O)[C@H](Cc2ccccc2)NC(=O)[C@H](CCCNC(=N)N)NC(=O)[C@H](CCCNC(=N)N)NC(=O)[C@@H]2CCCN2C(=O)[C@H]2CCCN2C(=O)[C@@H](CCCNC(=N)N)NC(=O)[C@H](Cc2ccc3ccccc3c2)NC(=O)[C@H](Cc2ccccc2)NC(=O)[C@H](C)NC(=O)[C@H](C)NC(=O)[C@H](CCC(=O)NCCOCCOCC(=O)N[C@@H](CCCCNC(=O)c2ccc3c(c2)C(=O)OC32c3ccc4cc(O)ccc4c3Oc3c2ccc2cc(O)ccc32)C(N)=O)NC(=O)[C@H](C)NC1=O`: the RFU was 33%.
In the case of `C[C@@H]1NC(=O)[C@H](Cc2ccccc2)NC(=O)[C@H](CCCNC(=N)N)NC(=O)[C@H](CCCNC(=N)N)NC(=O)[C@@H]2CCCN2C(=O)[C@H]2CCCN2C(=O)[C@@H](CCCNC(=N)N)NC(=O)[C@H](Cc2ccc3ccccc3c2)NC(=O)[C@H](Cc2ccccc2)NC(=O)[C@H](CCC(=O)NCCOCCOCC(=O)N[C@@H](CCCCNC(=O)c2ccc3c(c2)C(=O)OC32c3ccc4cc(O)ccc4c3Oc3c2ccc2cc(O)ccc32)C(N)=O)NC1=O` it was 8%; in that of `C[C@@H]1NC(=O)[C@H](Cc2ccc3ccccc3c2)NC(=O)[C@H](Cc2ccccc2)NC(=O)[C@H](C)NC(=O)[C@H](CCC(=O)NCCOCCOCC(=O)N[C@@H](CCCCNC(=O)c2ccc3c(c2)C(=O)OC32c3ccc4cc(O)ccc4c3Oc3c2ccc2cc(O)ccc32)C(N)=O)NC(=O)[C@H](Cc2ccccc2)NC(=O)[C@H](CCCNC(=N)N)NC(=O)[C@H](CCCNC(=N)N)NC(=O)[C@@H]2CCCN2C(=O)[C@H](C)NC1=O` (cyclo([2Nal]AAPRRFE([AEEA-X1])AF)), 46%; in that of `C[C@@H]1NC(=O)[C@H](C)NC(=O)[C@H](CCCNC(=N)N)NC(=O)[C@H](CCCNC(=N)N)NC(=O)[C@H](CCCNC(=N)N)NC(=O)[C@@H]2CCCN2C(=O)[C@H]2CCCN2C(=O)[C@H](CCCNC(=N)N)NC(=O)[C@H](Cc2ccc3ccccc3c2)NC(=O)[C@H](Cc2ccccc2)NC(=O)[C@H](C)NC(=O)[C@H](C)NC(=O)[C@H](CCC(=O)NCCOCCOCC(=O)N[C@@H](CCCCNC(=O)c2ccc3c(c2)C(=O)OC32c3ccc4cc(O)ccc4c3Oc3c2ccc2cc(O)ccc32)C(N)=O)NC(=O)[C@H](C)NC1=O`, 21%.
With `C[C@@H]1NC(=O)[C@H](C)NC(=O)[C@H](Cc2ccccc2)NC(=O)[C@H](CCCNC(=N)N)NC(=O)[C@@H](CCCNC(=N)N)NC(=O)[C@@H]2CCCN2C(=O)[C@H]2CCCN2C(=O)[C@H](CCCNC(=N)N)NC(=O)[C@H](Cc2ccc3ccccc3c2)NC(=O)[C@H](Cc2ccccc2)NC(=O)[C@H](C)NC(=O)[C@H](C)NC(=O)[C@H](CCC(=O)NCCOCCOCC(=O)N[C@@H](CCCCNC(=O)c2ccc3c(c2)C(=O)OC32c3ccc4cc(O)ccc4c3Oc3c2ccc2cc(O)ccc32)C(N)=O)NC(=O)[C@H](C)NC1=O`, the RFU worked out at 32%.
With `C[C@@H]1NC(=O)[C@H](C)NC(=O)[C@H](Cc2ccccc2)NC(=O)[C@H](CCCNC(=N)N)NC(=O)[C@H](CCCNC(=N)N)NC(=O)[C@H](C)NC(=O)[C@H](C)NC(=O)[C@@H](CCCNC(=N)N)NC(=O)[C@H](Cc2ccc3ccccc3c2)NC(=O)[C@H](Cc2ccccc2)NC(=O)[C@H](C)NC(=O)[C@H](C)NC(=O)[C@H](CCC(=O)NCCOCCOCC(=O)N[C@@H](CCCCNC(=O)c2ccc3c(c2)C(=O)OC32c3ccc4cc(O)ccc4c3Oc3c2ccc2cc(O)ccc32)C(N)=O)NC(=O)[C@H](C)NC1=O`, the RFU turned out to be 4.1%.
The same measure for `C[C@@H]1NC(=O)[C@H](CO)NC(=O)[C@H](C)NC(=O)[C@H](CO)NC(=O)[C@H](Cc2ccccc2)NC(=O)[C@H](CCCNC(=N)N)NC(=O)[C@H](CCCNC(=N)N)NC(=O)[C@@H]2CCCN2C(=O)[C@H]2CCCN2C(=O)[C@@H](CCCNC(=N)N)NC(=O)[C@H](Cc2ccc3ccccc3c2)NC(=O)[C@H](Cc2ccccc2)NC(=O)[C@H](CO)NC(=O)[C@H](C)NC(=O)[C@H](CO)NC(=O)[C@H](CCC(=O)NCCOCCOCC(=O)N[C@@H](CCCCNC(=O)c2ccc3c(c2)C(=O)OC32c3ccc4cc(O)ccc4c3Oc3c2ccc2cc(O)ccc32)C(N)=O)NC1=O`: 84%; for `C[C@@H]1NC(=O)[C@H](C)NC(=O)[C@H](Cc2ccc3ccccc3c2)NC(=O)[C@H](CCCNC(=N)N)NC(=O)[C@H](CCCNC(=N)N)NC(=O)[C@@H]2CCCN2C(=O)[C@H]2CCCN2C(=O)[C@H](CCCNC(=N)N)NC(=O)[C@H](CCCNC(=N)N)NC(=O)[C@H](Cc2ccccc2)NC(=O)[C@H](C)NC(=O)[C@H](C)NC(=O)[C@H](CCC(=O)NCCOCCOCC(=O)N[C@@H](CCCCNC(=O)c2ccc3c(c2)C(=O)OC32c3ccc4cc(O)ccc4c3Oc3c2ccc2cc(O)ccc32)C(N)=O)NC(=O)[C@H](C)NC1=O`: 5.7%.
Consider `C[C@@H]1NC(=O)[C@H](C)NC(=O)[C@H](CCCNC(=N)N)NC(=O)[C@H](CCCNC(=N)N)NC(=O)[C@H](CCCNC(=N)N)NC(=O)[C@@H]2CCCN2C(=O)[C@H]2CCCN2C(=O)[C@H](Cc2ccccc2)NC(=O)[C@H](Cc2ccc3ccccc3c2)NC(=O)[C@H](Cc2ccccc2)NC(=O)[C@H](C)NC(=O)[C@H](C)NC(=O)[C@H](CCC(=O)NCCOCCOCC(=O)N[C@@H](CCCCNC(=O)c2ccc3c(c2)C(=O)OC32c3ccc4cc(O)ccc4c3Oc3c2ccc2cc(O)ccc32)C(N)=O)NC(=O)[C@H](C)NC1=O`, for which the RFU was 8.3%.
As for `N=C(N)NCCC[C@@H]1NC(=O)[C@H](Cc2ccc3ccccc3c2)NC(=O)[C@@H](Cc2ccccc2)NC(=O)[C@H](CCC(=O)NCCOCCOCC(=O)N[C@@H](CCCCNC(=O)c2ccc3c(c2)C(=O)OC32c3ccc4cc(O)ccc4c3Oc3c2ccc2cc(O)ccc32)C(N)=O)NC(=O)[C@@H](CCCNC(=N)N)NC(=O)[C@H](CCCNC(=N)N)NC(=O)[C@@H](CCCNC(=N)N)NC1=O`, the RFU is given as 100%.
As for `C[C@@H]1NC(=O)[C@H](C)NC(=O)[C@H](Cc2ccccc2)NC(=O)[C@@H](CCCNC(=N)N)NC(=O)[C@H](CCCNC(=N)N)NC(=O)[C@@H]2CCCN2C(=O)[C@H]2CCCN2C(=O)[C@H](CCCNC(=N)N)NC(=O)[C@H](Cc2ccc3ccccc3c2)NC(=O)[C@H](Cc2ccccc2)NC(=O)[C@H](C)NC(=O)[C@H](C)NC(=O)[C@H](CCC(=O)NCCOCCOCC(=O)N[C@@H](CCCCNC(=O)c2ccc3c(c2)C(=O)OC32c3ccc4cc(O)ccc4c3Oc3c2ccc2cc(O)ccc32)C(N)=O)NC(=O)[C@H](C)NC1=O`, the RFU amounted to 37%.
The same measure for `C[C@@H]1NC(=O)[C@H](CCC(=O)NCCOCCOCC(=O)N[C@@H](CCCCNC(=O)c2ccc3c(c2)C(=O)OC32c3ccc4cc(O)ccc4c3Oc3c2ccc2cc(O)ccc32)C(N)=O)NC(=O)[C@H](Cc2ccccc2)NC(=O)[C@H](CCCNC(=N)N)NC(=O)[C@H](CCCNC(=N)N)NC(=O)[C@@H]2CCCN2C(=O)[C@H]2CCCN2C(=O)[C@@H](CCCNC(=N)N)NC(=O)[C@H](Cc2ccc3ccccc3c2)NC(=O)[C@H](Cc2ccccc2)NC1=O`: 94%.
